Compounds with a hit are over-represented: about 3.5% of the library has one in this group of screens.
MrgX1 agonist: agonists of human MrgX1 receptor, primary screen, HEK293 cells, Fluo-4 calcium flux; Fluo-4 calcium fluorescence, agonist mode; active compounds read high; Mas-related G-protein coupled receptor member X1 (Homo sapiens), Q96LB2; B-score at 10 µM; hit rate 0.44% among 310,000;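 active means calcium response B-score plate-corrected fluorescence ratio at least 3 library SD, with starting fluorescence B-score inside 5 SD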
Target sequence (Q96LB2 whole entry, looked up): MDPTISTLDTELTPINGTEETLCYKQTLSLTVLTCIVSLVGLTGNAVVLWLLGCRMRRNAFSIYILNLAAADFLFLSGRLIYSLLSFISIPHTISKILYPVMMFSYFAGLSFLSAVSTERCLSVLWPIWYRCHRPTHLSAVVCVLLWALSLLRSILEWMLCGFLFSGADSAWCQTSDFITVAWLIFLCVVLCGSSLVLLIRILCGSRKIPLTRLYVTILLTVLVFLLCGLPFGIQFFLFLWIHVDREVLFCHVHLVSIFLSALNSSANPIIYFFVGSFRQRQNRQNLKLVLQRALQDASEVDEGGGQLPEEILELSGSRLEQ
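Material: MrgX1-expressing HEK293 cells; input: 15,000 cells per well; doses: test compound given as first of three sequential additions; schedule: overnight plating before 1 h dye loading; technique: Fluo-4 NW calcium-flux fluorescence, kinetic read; evaluation: baseline-normalised fluorescence change ratio, B-scored; control set: plate-wise positive and negative controls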
RGS4 pot: RGS4 potentiators or activators, primary screen, cell-based, HEK293 M3R inducible RGS4, calcium flux. carbachol calcium flux Fluo4; active compounds read low. B-score at 10 µM. hit rate 0.92% among 310,000;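 active means B-score of the integrated calcium signal more than 4 SD below the library mean, with starting fluorescence not abnormally high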;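 further: negative B-score means reduced calcium response which marks RGS4 activation or potentiation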
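Detection: kinetic calcium fluorescence imaging with Fluo4-AM dye, 2 µM / Material: HEK293 cells with stable M3R and inducible RGS4 / Schedule: recording 10 s baseline at 1 Hz, 100 s post-agonist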
MrgX1 antag: antagonists of human MrgX1 receptor, primary screen, HEK293 cells, Fluo-4 calcium flux; hit rate 1.3% among 310,000; BAM8-22 antagonism; active compounds read low; AID 588676, 2011; B-score at 10 µM; Mas-related G-protein coupled receptor member X1 (Homo sapiens), Q96LB2;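 active means calcium-response B-score plate-corrected more than 3 library SD below zero, starting fluorescence within 5 deviations, no agonist response on first addition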;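 further: peak minus trough fluorescence over baseline after final BAM8-22 challenge near maximal dose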
MrgX1 allo act: positive allosteric modulators of MrgX1, primary screen, HEK293 cells, Fluo-4 calcium flux. Mas-related G-protein coupled receptor member X1 (Homo sapiens), Q96LB2. FDSS; active compounds read high. B-score at 10 µM. hit rate 0.63% among 310,000;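 active means plate-corrected calcium response at least 3 library SD above typical, normal starting fluorescence, not activating the receptor alone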;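 further: compound read alongside a low EC10 to EC30 dose of BAM8-22 agonist; peak minus trough fluorescence over baseline measured at the second addition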
RGS4 inh: RGS4 inhibitors, primary screen, cell-based, HEK293 M3R inducible RGS4, calcium flux. Fluo-4 calcium flux; active compounds read high; triggered by carbachol at its EC20. hit rate 0.45% among 310,000. Regulator of G-protein signaling 4 (Homo sapiens), P49798. AID 463165, 2010. B-score at 10 µM;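 active means B-score, a plate-corrected calcium signal, over three deviations above library mean, with baseline fluorescence within five deviations of library mean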;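 further: RGS4 expression induced by doxycycline in cells with stable M3 receptor; B-score is computed from the integrated fluorescence ratio over baseline after carbachol; higher B-score means a larger calcium signal and so more RGS4 inhibition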
Target sequence (P49798 whole entry, looked up): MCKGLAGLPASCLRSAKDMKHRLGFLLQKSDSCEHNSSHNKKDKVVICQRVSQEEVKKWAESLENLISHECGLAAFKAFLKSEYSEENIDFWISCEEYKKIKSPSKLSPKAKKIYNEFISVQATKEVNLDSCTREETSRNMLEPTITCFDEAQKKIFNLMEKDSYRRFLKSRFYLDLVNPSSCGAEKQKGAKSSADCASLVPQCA
MrgX1 antag conf: MrgX1 receptor antagonists, duplicate retest, confirmation, HEK293 cells, Fluo-4 calcium flux; shares compounds with MrgX1 antag; BAM8-22 calcium flux; active compounds read low; remaining BAM8-22 calcium response % of control (active compounds read low), % at 10 µM; hit rate 19% among 2,300;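 active means remaining agonist calcium response no higher than 100% minus 3 SD of agonist-only control wells, with starting fluorescence near control levels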;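 further: agonist BAM8-22 given at a near maximal EC90 to ECmax level; peak minus minimum fluorescence divided by baseline after agonist addition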
HEK293 Ca flux: nonspecific calcium signal in parental HEK293, confirmation, counter-screen for MrgX1 antagonist project, parental HEK293 cells, Fluo-4 calcium flux. Fluo-4 calcium fluorescence, FDSS. shares compounds with MrgX1 antag. hit rate 2% among 4,000. AID 624111, 2012. fluorescence ratio F(max-min)/F0 at 10 µM;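 active means duplicate-averaged calcium fluorescence ratio at least three times the standard deviation of buffer wells, a nonspecific response in parental cells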
HEK293 Ca counter: calcium response in parental HEK293 cells, primary screen, counter-screen for MrgX1 allosteric activator project, cell-based, Fluo-4 calcium flux, duplicate. AID 624114, 2012. hit rate 0.4% among 4,000. Fluo-4 fluorescence ratio; active compounds read high. shares compounds with MrgX1 antag. fluorescence ratio F(max-min)/F0 at 10 µM;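 active means calcium fluorescence ratio, averaged over duplicates, at least 3 SD of the buffer-well ratio, meaning a nonspecific response in receptor-free cells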;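 further: untransfected parental HEK293 lacking MrgX1 used as counterscreen for MrgX1 allosteric activators; fluorescence change taken during the second addition on a kinetic imager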
HEK293 Ca cntr2: calcium response in parental HEK293 cells, primary screen, counter-screen for MrgX1 agonist project, cell-based, Fluo-4 calcium flux, duplicate, agonist mode; shares compounds with MrgX1 antag; Fluo-4 calcium fluorescence (FDSS); active compounds read high; fluorescence ratio F(max-min)/F0 at 10 µM; hit rate 8.7% among 4,000; AID 624115, 2012;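 active means calcium fluorescence ratio at least three times the spread of buffer wells, meaning a non-specific response in parental cells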
The depositor's hits bear a star; i = inactive; . = no result shown.

SMILES | MrgX1 agonist | RGS4 pot | MrgX1 antag | MrgX1 allo act | RGS4 inh | MrgX1 antag conf | HEK293 Ca flux | HEK293 Ca counter | HEK293 Ca cntr2
CC(Oc1ccc(Br)cc1)C(=O)Nc1ccc(S(=O)(=O)N(C)C2CCN(C)CC2)cc1 (configuration not stated) | i | i | -16* | i | i | i | i | i | 48*
COC(=O)CNC(=O)COC(=O)Cc1ccc(Cl)cc1 | i | i | i | i | i | . | . | . | .
COc1ccc(-n2nc3c(c2NC(=O)COc2cccc(OC)c2)CS(=O)(=O)C3)cc1 | i | i | -7.5* | i | i | i | i | i | i
CCOC(=O)Nc1ccc2c(CN3C(=O)NC(CC)(CC)C3=O)cc(=O)oc2c1 | i | i | -4.7* | i | i | 81%* | i | i | i
O=C1CSC(c2cccc([N+](=O)[O-])c2)N1c1ccccc1F (configuration not stated) | i | i | i | i | i | . | . | . | .
CN1/C(=C\C=C2/SC(=S)N(CC(=O)O)C2=O)C(C)(C)c2ccccc21 | i | i | i | i | i | . | . | . | .
O=S(=O)(c1ccccc1)N1CCN(c2ncnc3scc(-c4ccccc4)c23)CC1 | i | i | i | i | i | . | . | . | .
CCc1ccc(-c2ccc(SCC(=O)NCC3CCCO3)nn2)cc1 (configuration not stated) | i | i | i | i | i | . | . | . | .
CC(=O)N1CCN(c2nc(-c3cccs3)nc3ccccc23)CC1 | i | i | -4.7* | i | i | i | i | i | i
C=CCN1C(=O)C(CC(=O)NCC)SC1=Nc1ccccc1OC (configuration not stated) | i | i | i | i | i | . | . | . | .
C/C(=N\NC(=O)c1cc(C)oc1C)c1ccc2ccccc2c1 | i | i | i | i | i | . | . | . | .
O=C(Cn1c(C(F)(F)F)nc2ccccc21)Nc1ccccc1N1CCOCC1 | i | i | -9.3* | i | i | i | i | i | i
NC(=O)C1CCN(C(=O)NC2CC(=O)N(c3ccc4c(c3)OCCO4)C2)CC1 (configuration not stated) | i | i | -6.9* | i | i | i | i | i | i
O=C(O)c1c[nH]c2c(C(F)(F)F)cccc2c1=O | i | i | -7.4* | i | i | i | i | i | i
NC(=NCc1ccccc1)c1cccc([N+](=O)[O-])c1 | i | i | i | i | i | . | . | . | .
Cc1nn(C)cc1/C=C/C(=O)c1ccc(O)cc1 | i | i | i | i | i | . | . | . | .
N#Cc1ccc(OCC(=O)Nc2cccc(S(=O)(=O)NC3=NCCCCC3)c2)cc1 | i | i | i | i | i | . | . | . | .
Cc1c(C(=O)NCC2CCCO2)oc2ccc(S(=O)(=O)N3CCCCC3)cc12 (configuration not stated) | i | i | -7.2* | i | i | 84%* | i | i | i
CN1C/C(=C\c2ccc(N3CCOCC3)cc2)C(=O)/C(=C/c2ccc(N3CCOCC3)cc2)C1 | i | i | i | i | i | . | . | . | .
O=C(CSc1nnc(NC(=O)c2cc(Br)ccc2Cl)s1)NCC1CCCO1 (configuration not stated) | i | i | -13* | i | i | i | i | i | i
Cc1nc2nc(-c3ccco3)[nH]n2c(=O)c1C | i | i | -12* | i | i | i | i | i | i
Clc1c(Cl)c(Cl)c2n[nH]nc2c1Cl | i | i | -7* | i | i | i | i | i | i
CN1C(C)(C)CCCC1(C)C | i | . | -7* | i | . | 77%* | i | i | i
Nc1nc(Nc2ccccc2)nc2ccccc12 | i | i | i | i | i | . | . | . | .
O=C(CSc1nc2ccccc2[nH]1)Nc1ccc(N2CCOCC2)cc1 | i | i | i | i | i | . | . | . | .
SMILES | MrgX1 agonist | RGS4 pot | MrgX1 antag | MrgX1 allo act | RGS4 inh | MrgX1 antag conf | HEK293 Ca flux | HEK293 Ca counter | HEK293 Ca cntr2
COc1cccc(C(c2c(C)[nH]n(-c3ccccc3)c2=O)c2c(C)[nH]n(-c3ccccc3)c2=O)c1O | i | i | i | i | i | . | . | . | .
O=C(Nc1ccccc1N1CCCCC1)c1ccc(-c2cccc(Cl)c2)o1 | i | i | i | i | i | . | . | . | .
CCCC[n+]1c(-c2ccc(Cl)cc2Cl)csc1Nc1ccccc1 | i | i | i | i | i | . | . | . | .
COc1ccc(OC)c2sc(NC(=O)c3ccc(Cl)s3)nc12 | i | i | -5* | i | i | i | i | i | i
CCN1CCN(/C=N/c2nc3c(s2)CCCC3)CC1 | i | i | -4.5* | i | i | i | i | i | i
OC(COc1ccccc1)CN(Cc1ccccc1)CC(O)COc1ccccc1 (configuration not stated) | i | . | i | i | . | . | . | . | .
COc1ccc(C(=O)COC(=O)Cc2n[nH]c(=O)c3ccccc23)c(OC)c1 | i | i | -8.2* | i | i | i | i | i | i
O=C(NNC(=O)c1cc(-c2cccnc2)nc2ccccc12)Nc1ccc(Cl)cc1 | i | i | -13* | 6.9* | i | i | i | i | i
Cn1cnnc1SCC(=O)Nc1ccc(OC(F)F)cc1 | i | i | -4.9* | i | i | 84%* | i | i | i
COc1ccc(/C=C/C(=O)C(C)(C)C)cc1OC | i | i | i | i | i | . | . | . | .
Cc1cccc(NC(=O)c2ccc(C(=O)c3ccccc3)cc2)n1 | i | i | -4.9* | i | i | 77%* | i | i | i
Cc1cc(=O)n2c3ccccc3n(CC(O)CN3CCCC3)c2c1C#N (configuration not stated) | i | i | -5.3* | i | i | i | i | i | i

Bioassay records: PubChem, Johns Hopkins Ion Channel Center
